# Measured values published in paper PMC7729281 (Biochemistry, 2020).
# Several values for one entry are separate records, joined by “and”; a condition that tells them apart may be missing. Identical values can stand only once.
# Columns and labels:
# [1] = target: T1, h12-LOX (Homo sapiens, UniProt P18054); assay: Allosteric modulation of 14S-HpDHA epoxidation by h12-LOX; assay type: biochemical; conditions: 14S-HpDHA titrated 1 to 50 μM, 76% at start
# T1 sequence (P18054 1-663): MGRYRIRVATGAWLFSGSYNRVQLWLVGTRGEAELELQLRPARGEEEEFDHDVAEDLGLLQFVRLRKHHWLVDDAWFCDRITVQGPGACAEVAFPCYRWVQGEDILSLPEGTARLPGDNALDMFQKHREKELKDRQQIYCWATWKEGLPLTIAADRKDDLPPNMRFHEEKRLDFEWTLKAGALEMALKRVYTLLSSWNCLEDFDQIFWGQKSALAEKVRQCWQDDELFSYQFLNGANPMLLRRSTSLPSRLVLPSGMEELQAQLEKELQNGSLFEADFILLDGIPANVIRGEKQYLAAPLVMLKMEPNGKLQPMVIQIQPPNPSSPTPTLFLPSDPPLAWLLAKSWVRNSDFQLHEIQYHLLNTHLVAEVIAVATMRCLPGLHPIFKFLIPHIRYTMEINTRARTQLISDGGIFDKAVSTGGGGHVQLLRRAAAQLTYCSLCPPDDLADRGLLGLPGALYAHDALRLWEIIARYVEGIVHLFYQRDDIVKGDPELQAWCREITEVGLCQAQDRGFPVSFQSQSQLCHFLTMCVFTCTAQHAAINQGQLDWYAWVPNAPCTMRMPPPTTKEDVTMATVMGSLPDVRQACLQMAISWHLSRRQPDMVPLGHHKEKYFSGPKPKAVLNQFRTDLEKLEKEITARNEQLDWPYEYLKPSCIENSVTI
# Outline: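 Recombinant human h15-LOX-1 (0.125 μM, 25 mM HEPES pH 7.5, 20 min) or h12-LOX (0.3 μM, pH 8.0, 1 h) reacted at room temperature with 1 μM 14S-HpDHA while oxylipin modulator was titrated (1–100 μM), or with 14S-HpDHA varied alone (1–50 μM). Products were reduced and analysed by LC-MS. Dehydration (epoxide) versus oxygenation product percentages were calculated, N = 3.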
# [2] = target: T2, h15-LOX-2 (Homo sapiens, UniProt O15296); assay: Steady-state kinetics of h15-LOX-2 with 14S-HpDHA; assay type: biochemical; conditions: various 14S-HpDHA concentrations
# T2 sequence (O15296 1-676): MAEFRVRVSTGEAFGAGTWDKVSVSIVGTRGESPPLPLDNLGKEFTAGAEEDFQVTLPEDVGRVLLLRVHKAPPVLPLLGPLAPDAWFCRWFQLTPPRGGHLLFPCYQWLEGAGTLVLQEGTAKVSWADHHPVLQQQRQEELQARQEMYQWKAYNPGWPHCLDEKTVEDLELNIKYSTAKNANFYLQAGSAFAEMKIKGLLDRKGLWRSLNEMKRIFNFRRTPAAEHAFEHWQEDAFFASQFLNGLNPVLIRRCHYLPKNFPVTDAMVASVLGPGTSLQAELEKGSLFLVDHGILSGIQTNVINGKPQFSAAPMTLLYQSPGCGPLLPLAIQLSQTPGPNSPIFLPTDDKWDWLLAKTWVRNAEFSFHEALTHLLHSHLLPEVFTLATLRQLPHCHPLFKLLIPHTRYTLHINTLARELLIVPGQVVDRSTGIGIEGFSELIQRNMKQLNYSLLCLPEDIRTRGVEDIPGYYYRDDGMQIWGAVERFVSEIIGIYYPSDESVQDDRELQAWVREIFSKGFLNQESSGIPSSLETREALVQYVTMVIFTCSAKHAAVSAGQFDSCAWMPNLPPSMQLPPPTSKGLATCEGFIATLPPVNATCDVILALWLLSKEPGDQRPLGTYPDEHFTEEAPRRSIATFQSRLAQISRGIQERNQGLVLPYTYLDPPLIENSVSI
# Outline: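 Reactions were run in a quartz cuvette containing 2 mL of 25 mM HEPES, pH 7.5, at room temperature, with 14S-HpDHA at various concentrations. The 14S-HpDHA stock was quantified at 234 nm in methanol (ε 27 000 M−1 cm−1). Product formation was followed by absorbance at 270 nm (ε 37 000 M−1 cm−1), with triplicate reactions.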
# [3] = target: T3, h15-LOX-1 (Homo sapiens, UniProt P16050); assay: Product analysis of h15-LOX-1 reactions; assay type: biochemical
# T3 sequence (P16050 1-662): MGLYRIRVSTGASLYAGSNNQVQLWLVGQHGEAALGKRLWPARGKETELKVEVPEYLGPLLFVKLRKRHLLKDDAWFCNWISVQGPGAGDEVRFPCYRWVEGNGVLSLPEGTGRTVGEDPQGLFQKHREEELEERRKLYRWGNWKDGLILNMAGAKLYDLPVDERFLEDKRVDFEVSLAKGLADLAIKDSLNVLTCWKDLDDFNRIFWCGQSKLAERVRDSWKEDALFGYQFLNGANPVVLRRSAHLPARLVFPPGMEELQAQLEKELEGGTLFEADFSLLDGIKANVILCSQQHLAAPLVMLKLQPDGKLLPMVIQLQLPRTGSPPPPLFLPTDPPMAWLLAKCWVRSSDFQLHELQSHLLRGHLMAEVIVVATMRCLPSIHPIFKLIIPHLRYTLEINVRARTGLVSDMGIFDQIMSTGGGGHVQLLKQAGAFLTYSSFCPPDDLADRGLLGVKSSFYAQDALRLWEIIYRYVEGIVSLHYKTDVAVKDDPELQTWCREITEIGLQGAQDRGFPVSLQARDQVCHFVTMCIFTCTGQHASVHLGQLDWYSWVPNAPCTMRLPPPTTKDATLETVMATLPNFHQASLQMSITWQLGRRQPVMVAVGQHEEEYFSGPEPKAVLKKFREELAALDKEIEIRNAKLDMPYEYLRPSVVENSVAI
# Outline: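 h15-LOX-1 (0.125 μM, pH 7.5) or h12-LOX (0.300 μM, pH 8.0) was reacted in 25 mM HEPES at room temperature under ambient O2. Substrates were 10 μM DHA for 1 min (monitored at 234 nm) or 1 μM 14S-HpDHA for 20 min (h15-LOX-1) or 1 h (h12-LOX) (monitored at 270 nm). Reactions were quenched with acetic acid, spiked with d5-maresin-1, extracted into DCM and background-subtracted against a no-enzyme control. Split samples were run with or without trimethyl phosphite reduction. Products were identified by C18 LC-MS/MS (qTOF), N = 3.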
# [4] = target: T3, h15-LOX-1; assay: Steady-state kinetics of h15-LOX-1
# [5] = h15-LOX-1 + 1 μM 14S-HpDHA, 20 min, pH 7.5, ambient O2
# [6] = h15-LOX-1 + substrate, 25 mM HEPES pH 7.5, RT
compound,measurement,setting,value
"CC/C=C\C/C=C\C[C@@H](/C=C/C=C\C/C=C\C/C=C\CCC(=O)O)OO [14S-HpDHA, 14S-hydroperoxy-4Z,7Z,10Z,12E,16Z,19Z-docosahexaenoic acid]",epoxidation product at end of titration,[1],19%
same,reaction with h15-LOX-2,[2],not to react
same,"product profile: 7S,14S-EZE-diHpDHA",[3]; [5],29% and 29 ± 6%
same,"product profile: 13S,14S-epoxy-DHA (detected as 7S/R,14S-EEE-diHDHA)",[3]; [5],71% and 71 ± 6%
same,"product profile: 14S,20-diHpDHA",[3]; [5],<1.0%
same,"loss in 7S,14S-EZE-diHpDHA production at increased pH","[3]; h15-LOX-1 + 14S-HpDHA, Figure S3",7 fold
same,kcat,[4]; h15-LOX-1,2e+06 ± 40000 M⁻¹ s⁻¹
same,"13S,14S-epoxy-DHA biosynthetic flux","[4]; h15-LOX-1 + 14S-HpDHA, B.F. = kcat/KM * % product",0.078
same,Km,[4]; [6],18 ± 1 µM
same,kcat,[4]; [6],2.0 ± 0.04 s⁻¹
same,fold difference of kcat/KM,"[4]; h15-LOX-1, kcat/KM of enzyme with DHA set to 1 (Table 5)",−3.2
same,kcat of h15-LOX-1 greater than that of h12-LOX,[4]; substrate 14S-HpDHA,~10 fold
